Published values collected from several papers.
Lines come from different studies, so protocols differ.
CYP3A4: Cytochrome P450 3A4 (CYP3A4, Homo sapiens, UniProt P08684)
SLCO1B1: Solute carrier organic anion transporter family member 1B1 (SLCO1B1, Homo sapiens, UniProt Q9Y6L6)
CYP1A2: Cytochrome P450 1A2 (CYP1A2, Homo sapiens, UniProt P05177)

COC(=O)C1CCN(C(=O)c2cccc(NCc3cnc4nc(N)nc(N)c4n3)c2)CC1 — inhibition (CYP3A4; enzyme activity, inhibitor, luciferase; 10 µM): -19.5%
CC(C)(C)OC(=O)N[C@H](CSCCC(=O)NCc1cccnc1)Cc1ccccc1 — ΔTm (CYP3A4; thermal stability): -1 °C
NC(=O)C1CCN(C(=O)c2ccc(NCc3cnc4nc(N)nc(N)c4n3)cc2)CC1 — inhibition (CYP3A4; enzyme activity, inhibitor, luciferase; 10 µM): -4.54%
CN(CCC(=O)O)C(=O)c1ccc2c(c1)CC[C@@H]1[C@@H]2CC[C@]2(C)C(c3cncc(F)c3)=CC[C@@H]12 — IC50 (SLCO1B1; transporter uptake, inhibitor): 3.1 µM
C[C@H]1C[C@H]2[C@@H]3CCC4=CC(=O)C=C[C@]4(C)[C@@]3(Cl)[C@@H](O)C[C@]2(C)[C@@]1(O)C(=O)CO — IC50 (SLCO1B1; transporter uptake, inhibitor): 6.7 µM
O=C(Nc1c2c(cc3c1CCC3)CCC2)NS(=O)(=O)/C=C/c1nccs1 — inhibition (CYP1A2; enzyme activity, inhibitor; human, liver microsomes; 2 µM, pH 7.4): 14.6%
Nc1ccc(S(=O)(=O)Nc2ccnn2-c2ccccc2)cc1 — inhibition (CYP1A2; enzyme activity, inhibitor; human, liver microsomes; 10 µM): -9%
CCCOC(=O)C1CCN(C(=O)c2ccc(N(C)Cc3cnc4nc(N)nc(N)c4n3)cc2)CC1 — inhibition (CYP3A4; enzyme activity, inhibitor, luciferase; 10 µM): -10.1%
CC(C)(C)OC(=O)NCCCCCC(=O)NCc1cccnc1 — ΔTm (CYP3A4; thermal stability): -0.2 °C
CN(C(=O)n1cnc(-c2ccc[n+]([O-])c2)c1)C1CCCCC1 — inhibition (SLCO1B1; transporter uptake, inhibitor; HEK293; 10 µg/mL): ~20%
C=CC(=O)Nc1cc(Nc2nccc(Nc3cc(Cl)c(F)cc3C(C)(C)O)n2)c(OC)cc1N1CC[C@@H](N(C)C)C1 — IC50 (CYP3A4; enzyme activity, inhibitor; human, liver microsomes): 18.2 µM
